# B1: STEP_(F281A/I307A) (domain or fragment)
# chain: GLQERRGSNVSLTLDMCTPGCNEEGFGYLMSPREESAREYLLSASRVLQAEELHEKALDPFLLQAEFAEIPMNFVDPKEYDIPGLVRKNRYKTALPNPHSRVCLTSPDPDDPLSSYINANYIRGYGGEEKVYIATQGPIVSTVADFWRMVWQEHTPIIVMITNIEEMNEKCTEYWPEEQVAYDGVEITVQKVIHTEDYRLRLISLKSGTEERGLKHYWFTSWPDQKTPDRAPPLLHLVREVEEAAQQEGPHCAPIIVHCSAGIGRTGCFIATSICCQQLRQEGVVDILKTTCQLRQDRGGMIQTCEQYQFVHHVMSLYEKQLSHQS
# B2: PTPSL (residues 332–655) (domain or fragment, UniProt Q15256 332-655, looked up)
# chain: GLQERRGSNVSLTLDMSSLGNIEPFVSIPTPREKVAMEYLQSASRILTRSQLRDVVASSHLLQSEFMEIPMNFVDPKEIDIPRHGTKNRYKTILPNPLSRVCLRPKNVTDSLSTYINANYIRGYSGKEKAFIATQGPMINTVDDFWQMVWQEDSPVIVMITKLKEKNEKCVLYWPEKRGIYGKVEVLVISVNECDNYTIRNLVLKQGSHTQHVKHYWYTSWPDHKTPDSAQPLLQLMLDVEEDRLASQGRGPVVVHCSAGIGRTGCFIATSIGCQQLKEEGVVDALSIVCQLRMDRGGMVQTSEQYEFVHHALCLYESRLSAET
# B3: PTPSLCAT: PTPSLCAT (residues 361–655), catalytic domain (protein)
# chain: TPREKVAMEYLQSASRILTRSQLRDVVASSHLLQSEFMEIPMNFVDPKEIDIPRHGTKNRYKTILPNPLSRVCLRPKNVTDSLSTYINANYIRGYSGKEKAFIATQGPMINTVDDFWQMVWQEDSPVIVMITKLKEKNEKCVLYWPEKRGIYGKVEVLVISVNECDNYTIRNLVLKQGSHTQHVKHYWYTSWPDHKTPDSAQPLLQLMLDVEEDRLASQGRGPVVVHCSAGIGRTGCFIATSIGCQQLKEEGVVDALSIVCQLRMDRGGMVQTSEQYEFVHHALCLYESRLSAET
# B4: STEP: STEP (residues 214–539) (protein, UniProt P54829 214-539, looked up, fragment)
# chain: TPVFDCVMDIKPEADPTSLTVKSMGLQERRGSNVSLTLDMCTPGCNEEGFGYLMSPREESAREYLLSASRVLQAEELHEKALDPFLLQAEFFEIPMNFVDPKEYDIPGLVRKNRYKTILPNPHSRVCLTSPDPDDPLSSYINANYIRGYGGEEKVYIATQGPIVSTVADFWRMVWQEHTPIIVMITNIEEMNEKCTEYWPEEQVAYDGVEITVQKVIHTEDYRLRLISLKSGTEERGLKHYWFTSWPDQKTPDRAPPLLHLVREVEEAAQQEGPHCAPIIVHCSAGIGRTGCFIATSICCQQLRQEGVVDILKTTCQLRQDRGGMI
# B5: STEPCAT: STEPCAT (residues 244–539), catalytic domain (protein, UniProt P54829 244-539, looked up, fragment)
# chain: GSNVSLTLDMCTPGCNEEGFGYLMSPREESAREYLLSASRVLQAEELHEKALDPFLLQAEFFEIPMNFVDPKEYDIPGLVRKNRYKTILPNPHSRVCLTSPDPDDPLSSYINANYIRGYGGEEKVYIATQGPIVSTVADFWRMVWQEHTPIIVMITNIEEMNEKCTEYWPEEQVAYDGVEITVQKVIHTEDYRLRLISLKSGTEERGLKHYWFTSWPDQKTPDRAPPLLHLVREVEEAAQQEGPHCAPIIVHCSAGIGRTGCFIATSICCQQLRQEGVVDILKTTCQLRQDRGGMI
# modifications: catalytic domain
# B6: HePTP: KIM-PTP HePTP (PTPN7, LC-PTP) (protein, UniProt P35236 1-360, looked up)
# Tyrosine-protein phosphatase …: MVQAHGGRSRAQPLTLSLGAAMTQPPPEKTPAKKHVRLQERRGSNVALMLDVRSLGAVEPICSVNTPREVTLHFLRTAGHPLTRWALQRQPPSPKQLEEEFLKIPSNFVSPEDLDIPGHASKDRYKTILPNPQSRVCLGRAQSQEDGDYINANYIRGYDGKEKVYIATQGPMPNTVSDFWEMVWQEEVSLIVMLTQLREGKEKCVHYWPTEEETYGPFQIRIQDMKECPEYTVRQLTIQYQEERRSVKHILFSAWPDHQTPESAGPLLRLVAEVEESPETAAHPGPIVVHCSAGIGRTGCFIATRIGCQQLKARGEVDILGIVCQLRLDRGGMIQTAEQYQFLHHTLALYAGQLPEEPSP
# Tests used:
# p38α (unphosphorylated) [1] = molecular target: p38α (unphosphorylated) (UniProt Q16539); experiment: ITC
# p38α [2] = molecular target: T1, p38α (Homo sapiens, UniProt Q16539); experiment: Small angle X-ray scattering, resting-state complex with unphosphorylated p38α; details: SAXS, GNOM
# Outline: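 Unphosphorylated p38α was mixed 1:1 with PTPSL 331–655 or STEP 214–539 for 30 min on ice, then SEC-purified in 50 mM HEPES pH 6.8, 150 mM NaCl, 5 mM DTT. Samples were 0.4–4.0 mg/ml (PTPSL) or 1.0–4.0 mg/ml (STEP), filtered, flowed through a 1 mm capillary and exposed 30 s or 180 s at a synchrotron beamline. Dmax came from the P(r) function.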
# p38α (unphosphorylated) [3] = molecular target: p38α (unphosphorylated) (UniProt Q16539 1-360); experiment: ITC
# p38α [4] = molecular target: T1, p38α; details: 2011, cited from earlier work; for dephosphorylation of p38α (in words): in vitro phosphatase assays, ref Zhang et al.
# p38α [5] = molecular target: T1, p38α; experiment: Isothermal titration calorimetry; format: binding
# p38α [6] = molecular target: T1, p38α; experiment: NMR chemical shift perturbation, 2D [1H,15N] TROSY of [2H,15N]-p38α; format: binding; details: for number of p38α peaks with CSPs on complex formation / number of p38α peaks with line-widths broadened beyond detection / number of perturbed p38α peaks in fast exchange: free vs bound p38α, SEC-purified 1:1 complex, NMR buffer pH 6.8; for number of p38α peaks with CSPs on complex formation / number of p38α peaks with line-widths broadened beyond detection / number of perturbed p38α peaks in fast exchange / interaction with p38α by NMR (in words): 298 K; for interaction with p38α by NMR (in words): 2D [1H,15N] TROSY, 800 MHz, 50 mM HEPES pH 6.8, 150 mM NaCl, 5 mM dithiothreitol
# [7] = ITC, 25 °C, 10 mM Tris pH 7.5, 150 mM NaCl, 0.1 mM EDTA, 0.5 mM TCEP
# T1 sequence (Q16539 whole entry): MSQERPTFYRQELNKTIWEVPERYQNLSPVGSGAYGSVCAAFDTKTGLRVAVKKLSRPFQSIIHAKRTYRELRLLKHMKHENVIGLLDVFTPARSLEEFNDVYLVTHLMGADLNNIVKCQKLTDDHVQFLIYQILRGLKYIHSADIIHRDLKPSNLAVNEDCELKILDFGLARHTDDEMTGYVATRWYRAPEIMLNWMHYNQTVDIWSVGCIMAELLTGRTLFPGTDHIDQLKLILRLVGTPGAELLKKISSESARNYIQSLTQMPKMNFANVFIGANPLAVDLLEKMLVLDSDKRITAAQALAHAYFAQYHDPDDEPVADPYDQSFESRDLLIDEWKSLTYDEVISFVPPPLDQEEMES
# Sequence of p38α (unphosphorylated) (UniProt Q16539 1-360) (Q16539 whole entry): as above
# Sequence of p38α (unphosphorylated) (UniProt Q16539) (Q16539 whole entry): as above
molecule,measurement,setting,value
STEP_(M285A/I307A) (domain or fragment),Kd,p38α (unphosphorylated) [1],592 nM
same,dH,p38α (unphosphorylated) [1],-27.6 kcal/mol
p38:PTPRR: 1:1 complex of unphosphorylated p38α with PTPSL 331–655,Dmax (P(r) function calculation),p38α [2],105 Å
same,Rg (P(r) function calculation),p38α [2],34.1 Å
PSChimera (from UniProt Q15256 332-373),Kd,p38α (unphosphorylated) [1],309 nM
same,dH,p38α (unphosphorylated) [1],-27.2 kcal/mol
STEP (residues 214–539) (domain or fragment),Kd,p38α (unphosphorylated) [1],577 nM
same,dH,p38α (unphosphorylated) [1],-28.8 kcal/mol
STEP_(F274A/F281A) (domain or fragment),Kd,p38α (unphosphorylated) [1],1070 nM
same,dH,p38α (unphosphorylated) [1],-24.2 kcal/mol
B1,Kd,p38α (unphosphorylated) [3],1060 ± 36 nM
same,dH,p38α (unphosphorylated) [3],-34.3 ± 1.1 kcal/mol
"GLQERRGSNVSLTLDMSSLGNIEPFVSIPTPREKVAMEYLQS (peptide, UniProt Q15256 332-373, looked up) [PTPSL_(KIMKIS) (residues 332–373)]",Kd,p38α (unphosphorylated) [3],1530 ± 23 nM
same,dH,p38α (unphosphorylated) [3],-38.8 ± 6.1 kcal/mol
B2,Kd,p38α (unphosphorylated) [3],382 ± 65 nM
same,dH,p38α (unphosphorylated) [3],-30.2 ± 1.5 kcal/mol
same,dephosphorylation of p38α (in words),p38α [4],the most efficient p38α phosphatase of all tested
same,relative binding affinity for p38α (in words),p38α [5]; ITC,the highest affinity interaction with p38α among the KIM-PTPs
same,TΔS,p38α [5]; [7],-21.4 ± 1.4 kcal/mol
same,ΔG,p38α [5]; [7],-8.8 ± 0.1 kcal/mol
same,times tighter binding to p38α than PTPSLKIM,"p38α [5]; ITC, relative to PTPSLKIM",~ 7 times
same,times tighter binding to p38α than HePTP,p38α [5]; relative to HePTP,~6 times
same,number of p38α peaks with CSPs on complex formation,p38α [6],41 peaks
same,number of p38α peaks with line-widths broadened beyond detection,p38α [6],5 peaks
same,number of perturbed p38α peaks in fast exchange,p38α [6],36 peaks
B3,interaction with p38α by NMR (in words),p38α [6],no interactions between p38α and isolated PTPSLCAT were detected
B4,"kcat for dephosphorylation of p38α, fold lower than for PTPSL or HePTP","p38α [4]; compared with PTPSL or HePTP, ref Balasu et al., 2009, Zhang et al.",~ 20 fold
same,dephosphorylation of p38α (in words),p38α [4],significantly less efficient than PTPSL and HePTP at dephosphorylating p38α
same,Kd,p38α [5]; [7],577 ± 71 nM
same,TΔS,p38α [5]; [7],-20.3 ± 2.0 kcal/mol
same,ΔG,p38α [5]; [7],-8.5 ± 0.1 kcal/mol
same,ΔH,p38α [5]; [7],-28.8 ± 2.0 kcal/mol
same,times tighter binding to p38α than STEPKIM,"p38α [5]; ITC, relative to STEPKIM",~ 6 times
same,additional or larger CSPs (residues) than with the corresponding KIM peptide,p38α [6]; comparison with p38α:STEPKIM or p38α:PTPSLKIM spectra,three
same,number of p38α peaks with CSPs on complex formation,p38α [6],58 peaks
same,number of p38α peaks with line-widths broadened beyond detection,p38α [6],18 peaks
same,number of perturbed p38α peaks in fast exchange,p38α [6],40 peaks
B5,interaction with p38α by NMR (in words),p38α [6],non-specific interactions throughout the p38α surface
B6,dephosphorylation of p38α (in words),p38α [4],can both readily dephosphorylate p38α
